# Assay outcomes deposited in PubChem by The Scripps Research Institute Molecular Screening Center.
# TAAR1 agonist = human TAAR1 agonists, primary screen, Fluo-8 calcium fluorescence, CHO RD-HGA16 cells | Trace amine-associated receptor 1 (Homo sapiens), Q96RJ0 | vehicle wells 0%, saturating PEA agonist 100% | activation, % at 3 µM | actives 0.99% (n = 360,000);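 active means activation above the mean activation of all test compounds in the run plus 3 SD, cut at about 38% in these data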
#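 test system = CHO RD-HGA16 cells carrying human TAAR1 plus Gα16 | schedule = 17-24 h seeding, 75 min 37 °C dye, 30 min RT | compound dosing = 3 µM single concentration | control set = DMSO and PEA EC100 | replicates = n 1 | signal = Fluo-8 fluorescence, 5 s baseline then 140 s kinetic read | measure = percent activation vs PEA EC100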
# M1 PAM = human M1 muscarinic receptor positive allosteric modulators, primary screen, CHO-K1 cells, Fluo-8 calcium fluorescence, 1536-well; actives 0.088% (n = 360,000); AID 588819, 2011; Muscarinic acetylcholine receptor M1 (Homo sapiens), P11229; CHO-K1 hM1, ACh EC20; 0% = ACh EC20, 100% = maximal ACh; activation, % at 3 µM; in the data active means activation above about 19%, passing the limit was not always enough
# Target sequence (P11229 whole entry, looked up): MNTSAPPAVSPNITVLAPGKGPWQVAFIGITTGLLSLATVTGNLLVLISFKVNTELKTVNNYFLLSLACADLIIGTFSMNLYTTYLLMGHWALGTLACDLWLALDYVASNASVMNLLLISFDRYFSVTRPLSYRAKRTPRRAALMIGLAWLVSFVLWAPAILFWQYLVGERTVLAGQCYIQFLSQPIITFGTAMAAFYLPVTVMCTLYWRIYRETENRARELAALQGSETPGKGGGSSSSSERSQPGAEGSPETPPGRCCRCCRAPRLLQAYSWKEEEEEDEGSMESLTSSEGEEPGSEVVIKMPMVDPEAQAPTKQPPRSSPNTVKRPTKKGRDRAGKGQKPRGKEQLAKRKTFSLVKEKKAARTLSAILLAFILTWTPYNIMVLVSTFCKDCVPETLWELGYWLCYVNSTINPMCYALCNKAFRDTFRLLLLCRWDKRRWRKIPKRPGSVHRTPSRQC
# HTR2A ag = mouse Htr2a agonists via beta-arrestin recruitment, primary screen, cell-based, luminescence. activation, % at 7.6 µM. 5-hydroxytryptamine receptor 2A (Mus musculus), P35363. AID 624169, 2012. CHO-K1 mHTR2A beta-arrestin complementation; percent of 30 µM serotonin response. actives 0.66% (n = 360,000);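 active means activation above a run cutoff, the mean activation of all tested compounds plus 3 SD, cut at about 14% in these data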;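 further: 0% = plate median of compound wells and 100% = 30 µM serotonin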
# TAAR1 antagonist = human TAAR1 antagonists, primary screen, Fluo-8 calcium fluorescence, CHO RD-HGA16 cells; antagonist; inhibition, % at 3 µM; actives 1.5% (n = 360,000);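 active means inhibition above a per-plate cutoff, the mean inhibition of test compounds on that plate plus 3 SD, cut at about 49% in these data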;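 further: 0% = DMSO plus EC80 beta-PEA response and 100% = DMSO alone without agonist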
#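 System: RD-HGA16 CHO cells with stable hTAAR1 and Gα16 | Probe or stimulus: EC80 β-phenethylamine stimulus | Dosing: 3 µM, single point | Times: Dye loading 75 min at 37 °C, then 30 min room temperature | Measured by: Fluo-8 calcium-sensitive fluorescence | Read-out basis: % inhibition of agonist calcium response | Replicates: n of 1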
# CHRM1 agonist = human M1 muscarinic receptor agonists, primary screen, Fluo-8 calcium fluorescence, CHO-K1 cells, HTS | Muscarinic acetylcholine receptor M1 (Homo sapiens), P11229 | CHO-K1 hM1, agonist mode; 0% DMSO, 100% acetylcholine EC100 | activation, % at 3 µM | actives 0.33% (n = 360,000);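 active means activation above the run's mean compound activation plus 3 SD, cut at about 16% in these data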;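 further: peak over basal fluorescence ratio within a 140 s kinetic read after compound addition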
# M1 antag = human M1 muscarinic receptor antagonists, primary screen, CHO-K1 cells, Fluo-8 calcium fluorescence, 1536-well; AID 588852, 2011; actives 1.3% (n = 360,000); CHO-K1 hM1, ACh EC80 antagonist; Muscarinic acetylcholine receptor M1 (Homo sapiens), P11229; inhibition, % at 3 µM;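 active means percent inhibition above its own plate's cutoff, namely the mean of that plate's compound wells plus 3 SD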;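 further: peak over basal fluorescence ratio during 140 s after agonist addition; 0% = ACh EC80 plus DMSO and 100% = DMSO alone without agonist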
# OPRM1 ag = OPRM1 agonists via beta-arrestin recruitment, confirmation, counter-screen for mouse HTR2A agonist project, cell-based, luminescence, single concentration. shares compounds with HTR2A ag. U2OS OPRM1 beta-arrestin PathHunter; DMSO 0%, DAMGO 9.3 µM 100%. activation, % at 9.3 µM. actives 5.3% (n = 2,300). AID 624380, 2012;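 active means mean activation above the mean of DMSO-only wells plus 3 SD, cut at about 0.5% in these data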
# HTR2A ag conf = mouse HTR2A agonists, beta-arrestin recruitment, confirmation, cell-based, luminescence, CHO-K1 PathHunter, triplicate; shares compounds with HTR2A ag; DMSO 0%, 30 µM serotonin 100%; activation, % at 7.6 µM; actives 19% (n = 2,300);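 active means mean activation across triplicates above the hit threshold derived in the original primary screen, cut at about 15% in these data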
# An asterisk follows results filed as active; / = no result given; ! = not active in a repeat. Sampled rows, rich in hits. Any-hit rate of the full collection: about 3.9%.
SMILES,TAAR1 agonist,M1 PAM,HTR2A ag,TAAR1 antagonist,CHRM1 agonist,M1 antag,OPRM1 ag,HTR2A ag conf
CC(C(=O)NCc1ccc(F)cc1)n1ccc2cc(S(=O)(=O)N3CCCC3)ccc21 (stereo unspecified),1,-13,15*,-4,-4,18,0,0
CC(C)(C)NS(=O)(=O)c1cc(C(=O)Nc2sccc2C#N)ccc1Cl,10,-5,18*,8,0,12,0,15*
Cc1ccc(S(=O)(=O)N2CCCC2CNC(=O)C(=O)NC2CC2)cc1 (stereo unspecified),4,6,-4,-6,-1,1,/,/
CCc1ccc(OCC(O)CN2CCN(c3ccccc3)CC2)cc1 (stereo unspecified),2,-6,15*!,-21,-4,3,0,29*
O=C(CSc1n[nH]c(-c2ccco2)n1)Nc1sc2c(c1C(=O)Nc1ccccc1)CCCC2,4,6,16*,20,-2,-14,0,18*
Cc1cc(C(=O)CSc2nnc(-c3ccc(F)cc3)o2)c(C)n1CC1COc2ccccc2O1 (stereo unspecified),12,4,16*,-8,-1,-4,-1,0
COc1ccc(-c2cc(-c3nc4ccccn4c3NCc3ccccc3)ccc2OC)cc1,20,-32,33*,88*,4,87*,1.4*,29*
CCOC(=O)c1ccc(CNC(=O)CCC(=O)O)cc1,7,9,0,-11,-2,-14,/,/
O=C(CCN1CCC2CCC(C2)C1)c1ccccc1 (stereo unspecified),1,4,4,3,-4,-17,/,/
O=C(NNC(=O)c1ccco1)c1cccc(Br)c1,3,10,15*,-10,-2,-5,0,0
CC(C)c1[nH]nc2c1C1(CCN(Cc3ccccc3)CC1)C(C#N)=C(N)O2,8,7,31*,9,-3,7,-1,-5
CC(=O)Nc1ccc(S(=O)(=O)NCc2nc(-c3cccc(C)c3)no2)cc1,3,-2,-3,3,2,4,/,/
COc1ccc(S(=O)(=O)NCc2csc(-c3cccnc3)n2)cc1,1,3,17*,-11,-2,-8,-1,-4
CCOc1ccccc1N1CCN(C(=O)C2=CC=CN3CCS(=O)(=O)N=C23)CC1,1,-1,8,8,-4,3,/,/
CC[C@]1(C(=O)OC)[C@H]2C(=O)N(Cc3ccccc3)C(=O)[C@H]2[C@H]2CN(C)C(=NCc3ccccc3)N21,/,2,21*,/,-11,-4,0,-2
Cc1cnc([N+](=O)[O-])n1CCOC(=O)NC(=O)c1cccc(F)c1,9,7,2,-9,-3,-5,/,/
COCCCNC(=O)CC1C(=O)N(Cc2ccccc2)C(C)c2nc3ccccc3n21 (stereo unspecified),1,-5,1,-6,-5,6,/,/
O=C(O)c1nc(-c2ccccc2)c(C(=O)NC2CC2)[nH]1,2,-8,2,4,3,-18,/,/
CCOc1ccccc1N1CCN(C(=O)c2ccncc2)CC1,3,-2,-4,1,-3,4,/,/
COc1ccc(CCn2c(C)nc3ccccc3c2=O)cc1OC,11,-7,3,25,-3,0,/,/
Cc1ccc(Nc2c([N+](=O)[O-])ccc3nonc23)cc1C,2,3,11,-29,-5,16,/,/
CCCCN(C(=O)c1cccc2c(=O)c(C)c(-c3ccccc3)oc12)c1ccccc1,11,1,38*,19,-8,6,0,10
O=C(C1Cc2ccccc2CN1C(=O)c1ccccc1)N1CCN(c2ccccc2)CC1 (stereo unspecified),-2,4,-1,-7,-4,-32,/,/
COc1ccccc1CNS(=O)(=O)c1c(C)nc2scc(C)n2c1=O,1,6,15*,-17,-1,3,0,1
O=C(Nc1cccc([N+](=O)[O-])c1)OCc1ccc2c(c1)OCO2,1,/,/,31,/,/,/,/
SMILES,TAAR1 agonist,M1 PAM,HTR2A ag,TAAR1 antagonist,CHRM1 agonist,M1 antag,OPRM1 ag,HTR2A ag conf
COc1ccc(CCC(=O)OCC(=O)Nc2sccc2C(N)=O)cc1OC,16,-12,0,34,2,24,/,/
CCCCN(C(=O)c1cccc(S(=O)(=O)N2CCN(C)CC2)c1)c1c(N)n(CCC)c(=O)[nH]c1=O,0,5,16*,8,-5,-2,-1,1
COc1ccc(NC(=O)CC2C(=O)N(Cc3ccccc3)C(=S)N2CCN2CCOCC2)cc1 (stereo unspecified),6,3,3,-21,-5,-10,/,/
N#CC1(NC(=O)CSc2ccccn2)CCCCC1,0,16,15*,-1,-2,-6,-1,-4
C=CCOC(=O)COc1ccc2c3c(c(=O)oc2c1)CCCC3,1,5,16*,-10,-6,-10,-1,-3
O=C(CCc1ccncc1)NC1CCCc2c1cnn2-c1ccc(F)cc1F (stereo unspecified),3,1,16*,-8,-2,-5,0,-1
CCOC(=O)c1ccc(NC(=O)CCc2nnc3ccc(N4CCCC4)nn23)cc1,30,7,24*,-24,-3,-9,-1,-3
COc1ccccc1NC(=O)c1ccccc1SCC(=O)N1CCCC1,0,-4,14*,2,-1,16,-1,-4
